# NF-kB expr up = activators of NF-kB expression in neurons, primary screen, cell-based, HTS | human neuronal cells, NF-kB reporter expression; hits give high values | fold change at 12.5 µM | actives 1.6% (n = 190,000); in the data active means fold change above about 3.3
# APP 5'UTR act = activators of APP 5'UTR luciferase reporter, primary screen, SH-SY5Y cells. SH-SY5Y APP 5'UTR luciferase reporter, luminescence; zero percent = DMSO vehicle wells. activation, % at 2 µM. actives 1% (n = 190,000). AID 1276, 2008;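 active means activation above a set limit, based on mean plus 3 SD of controls, cut at about 140% in these data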
# PERK inh = block of dimerizer-induced PERK translation repression, primary screen, PERK inhibitor project, CHO PERK-DD cells, SEAP luminescence, HTS. inhibition, % at 5.6 µM. actives 0.17% (n = 220,000). Eukaryotic translation initiation factor 2-alpha kinase 3 (Homo sapiens), Q9NZJ5. CHO PERK-DD fusion, SEAP luminescence translation reporter;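 active means inhibition above the mean inhibition of all tested compounds plus 3 SD, set separately per screening campaign, cut at about 2.9% in these data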;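 further: PERK kinase domain activated by AP20187 dimerizer at 100 nM; 0% = DMSO with dimerizer and 100% = rapamycin at 8.4 µM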
# MDM2 E3 inh = MDM2-luciferase reporter signal enhancers, primary screen, MDM2 E3 ligase inhibitor project, cell-based, luminescence, 1536-well | signal enhancement, % at 5 µM | cell-based MDM2 ubiquitination luciferase reporter, 2 h; 0 = plate control, 100 = twice control, blank-subtracted | actives 0.11% (n = 210,000) | E3 ubiquitin-protein ligase Mdm2 (Homo sapiens), Q00987 | AID 1230, 2008;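 active means signal enhancement of 30% or more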;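 further: luminescence tracks abundance of the self-degrading MDM2-luciferase fusion protein; higher signal means inhibition of MDM2 E3 ligase activity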
#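 Assay system: stable mammalian line carrying autodegrading MDM2–luciferase fusion reporter; Input: 2000 cells in each well; Compound dosing: single-point 5 µM; Schedule: 2 h compound exposure at 37 °C; Signal: SteadyLite luciferase luminescence after 15 min room-temperature reagent incubation; Evaluation: % luminescence enhancement versus blank-corrected plate control mean; Benchmarks: plate controls and plate blanks.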
# AHR act = AHR activators, primary screen, cell-based, luminescence, luciferase reporter, human | Aryl hydrocarbon receptor (Homo sapiens), P35869 | AHR-responsive luciferase reporter cells | activation, % at 5 µM | actives 2.5% (n = 320,000) | AID 2796, 2010; in the data active means activation above about 47%;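 further: 0% = vehicle wells and 100% = reference agonist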
# STAT1 act = STAT1 signaling activators, primary screen, cell-based, HTS, luciferase reporter. NIH 3T3 STAT1-luciferase reporter, IFN-gamma, luminescence; 100% = IFN-gamma alone, no compound. activation (% of control), % at 5.5 µM. actives 2.6% (n = 200,000). AID 932, 2007;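 active means activation above the screen-wide mean activation plus 3 SD, cut at about 130% in these data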;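 further: raw ratio to IFN-gamma control signal so 100% means no change and 0% no light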
# AHR act cf = AHR activators, confirmation, cell-based, luminescence, luciferase reporter, human | actives 87% (n = 2,300) | activation, % at 9 µM | AID 2845, 2010 | human cells, AHR-responsive luciferase reporter | shares compounds with AHR act; in the data active means activation above about 49%;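 further: HepG2 hepatoma cells carrying a DRE-driven firefly luciferase reporter; 0% = vehicle wells and 100% = reference agonist wells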
# PXR act counter = human PXR activators, counter-screen for AHR activator project, cell-based, luciferase luminescence | shares compounds with AHR act | cell-based PXR reporter | activation, % at 11.6 µM | actives 88% (n = 2,300) | AID 434939, 2010; in the data active means activation above about 11%;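 further: human hepatoma DPX-2 cells expressing full-length human PXR; 0% = DMSO and 100% = reference agonist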
# Target sequence (O75469 whole entry, looked up): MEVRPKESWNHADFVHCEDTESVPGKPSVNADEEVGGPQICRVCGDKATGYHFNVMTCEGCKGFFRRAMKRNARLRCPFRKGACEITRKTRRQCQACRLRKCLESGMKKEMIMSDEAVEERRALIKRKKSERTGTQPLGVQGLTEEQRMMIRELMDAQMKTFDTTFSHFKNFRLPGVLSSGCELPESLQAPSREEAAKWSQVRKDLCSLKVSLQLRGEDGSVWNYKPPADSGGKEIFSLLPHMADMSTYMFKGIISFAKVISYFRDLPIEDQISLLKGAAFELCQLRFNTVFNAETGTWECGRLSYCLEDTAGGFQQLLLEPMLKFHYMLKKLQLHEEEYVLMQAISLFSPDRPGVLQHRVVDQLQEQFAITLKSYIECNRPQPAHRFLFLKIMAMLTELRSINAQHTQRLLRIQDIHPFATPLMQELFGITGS
# * = called active by the depositor; nt = not tested or not shown. Compounds with a hit are over-represented: about 4.5% of the library has one in this group of screens.
SMILES,NF-kB expr up,APP 5'UTR act,PERK inh,MDM2 E3 inh,AHR act,STAT1 act,AHR act cf,PXR act counter
N#C/C(=C\c1ccccc1OCC(=O)O)c1nc2ccccc2[nH]1,nt,nt,nt,nt,21,nt,nt,nt
Cc1nnc(N/N=C/c2ccc(-c3ccccc3F)o2)n1N,1.7,36,1,-29,109*,125,75*,24*
CC(=O)Nc1cccc(N(C)C)c1,1.1,13,1,-24,7,97,nt,nt
COCCCNc1nc(-c2ccncc2)nc2ccccc12,0.83,5,-2,-14,88*,94,103*,56*
FC(F)(F)c1ccccc1NC(=S)NC1CCN(Cc2ccccc2)CC1,1.4,0,-1,-11,-1,98,nt,nt
Cc1ccc2nc(C(Cl)(Cl)Cl)nc(N/N=C/c3ccncc3)c2c1,1.1,-1,1,-6,93*,96,110*,15*
CSc1nc2sc3c(c2c(=O)n1C)CCC3,nt,nt,nt,nt,0,nt,nt,nt
Cc1noc(C(=O)Nc2ccc3c(c2)OCO3)c1Cl,2.5,43,0,-20,125*,126,148*,26*
COc1cccc(C(=O)NC2CCN(CC(=O)Nc3ccccc3Cl)CC2)c1,nt,nt,nt,nt,2,nt,nt,nt
COc1cc2c(cc1NC(=O)C(C)NCc1ccccc1)oc1ccccc12 (stereo unspecified),0.68,27,0,-19,117*,92,133*,90*
COc1ccccc1NC(=O)c1cc(=O)[nH]c2ccccc12,nt,nt,nt,nt,80*,nt,92*,16*
COc1ccc(NC(=O)c2nc[nH]c2C(=O)NCC(=O)OC(C)(C)C)cc1,nt,nt,nt,-7,34,nt,nt,nt
COc1ccc(/C=N\NC(=O)c2ccc([N+](=O)[O-])c(C)c2)cc1COc1ccccc1C(N)=O,nt,nt,nt,nt,9,nt,nt,nt
Cc1ccccc1Nc1nc(-c2ccccc2)c(C(=O)Nc2cccnc2)s1,0.77,9,0,-4,81*,107,57*,65*
COc1ccc(Cl)cc1NC(=O)C(OC)c1ccccc1 (stereo unspecified),1.2,-1,-1,-7,101*,95,97*,47*
Cc1[nH]c2ccccc2c1/C=C/c1nc2ccccc2c(=O)[nH]1,nt,nt,-1,-5,166*,nt,91*,55*
Cc1cc(-c2ccc(N3CCOCC3)cc2)nc2ccccc12,2.9,90,0,-17,nt,130*,nt,52*
Nn1c(SCC(=O)NCC2CCCO2)nnc1-c1ccc(OC(F)F)cc1 (stereo unspecified),nt,nt,nt,nt,7,nt,nt,nt
CN(C)c1ccc2c3c(ccc(N(C)C)c13)COC2,1.1,5,1,-16,0,100,nt,nt
COc1ccc(-c2cc(=O)oc3c(C)c(OC(C)C(=O)Nc4ccc(CN5CCOCC5)cc4)ccc23)cc1 (stereo unspecified),nt,nt,nt,nt,2,nt,nt,nt
Cc1ccc(S(=O)(=O)NCC(=O)OCC(=O)c2ccc(Cl)s2)cc1,nt,nt,nt,nt,-1,nt,nt,nt
CCn1cc(S(=O)(=O)c2ccc(C)cc2)c(=O)c2cc(OC)ccc21,nt,nt,nt,nt,3,nt,nt,nt
O=C(COC(=O)c1n[nH]c2ccccc12)NCCc1ccccc1,nt,nt,nt,nt,98*,nt,91*,19*
COc1ccccc1C1CC(c2cccs2)=Nc2ccccc2S1 (stereo unspecified),1.8,146*,0,-8,102*,112,93*,55*
c1cncc(CNc2cccc(-c3nc4ccccc4[nH]3)c2)c1,2.1,70,-1,-4,167*,125,112*,137*
SMILES,NF-kB expr up,APP 5'UTR act,PERK inh,MDM2 E3 inh,AHR act,STAT1 act,AHR act cf,PXR act counter
Cc1cc(C(=O)N/N=C/c2cccs2)n[nH]1,1.7,65,1,-18,11,122,nt,nt
NC1=NC(=O)/C(=C/c2ccc(-c3ccc(S(N)(=O)=O)cc3)o2)S1,nt,nt,nt,nt,121*,nt,88*,16*
O=C(Nc1ccc(F)cc1)c1ccc2nc[nH]c2c1,0.94,-6,0,6,147*,123,136*,14*
Cc1cc(C)nc(SCc2ccc(C(=O)N/N=C3\CC(C)CC(C)(C)C3)cc2)n1 (stereo unspecified),0.97,10,0,-9,7,106,nt,nt
CC(C)CNC(=S)N(CCCO)Cc1cc2cc3c(cc2[nH]c1=O)OCO3,nt,nt,nt,nt,92*,nt,100*,19*
O=C1NCCN1CCN1C(=O)c2ccccc2NC1c1ccccc1 (stereo unspecified),nt,nt,-1,-5,0,nt,nt,nt
NC(=O)CSc1oc(-c2ccco2)nc1S(=O)(=O)c1ccccc1,nt,nt,nt,nt,2,nt,nt,nt
O=C1NC(c2cccnc2)C(C(=O)c2cccs2)C(O)(C(F)(F)F)N1 (stereo unspecified),1.2,-7,1,1,1,102,nt,nt
COc1ccc(Br)cc1C(=O)Nc1ccccc1-c1ccccc1,0.85,2,0,-3,82*,96,76*,13*
O=C1c2ccccc2NC(c2ccc(Br)s2)N1O (stereo unspecified),nt,nt,nt,nt,80*,nt,81*,25*
COc1cccc(-c2nn(C)c3sc(C(=O)NCc4ccco4)cc23)c1,0.4,-10,-1,19,95*,94,130*,44*
CC(NC(=O)c1c(F)cccc1Cl)c1ccc(-n2ccnc2)cc1 (stereo unspecified),nt,nt,nt,nt,127*,nt,64*,19*
O=P(COCCOCCOCCOCP(=O)(c1ccccc1)c1ccccc1)(c1ccccc1)c1ccccc1,0.93,-1,0,-20,0,99,nt,nt
CC(CC(=O)N1CCN(S(=O)(=O)c2ccc([N+](=O)[O-])cc2)CC1)c1ccccc1 (stereo unspecified),nt,nt,nt,nt,0,nt,nt,nt
CN(C(=O)c1cc([N+](=O)[O-])ccc1NCc1cccnc1)c1ccccc1,nt,nt,nt,nt,80*,nt,72*,88*
COC(=O)c1sc(NC(=O)c2ccoc2C)nc1C,1.8,23,1,nt,nt,112,nt,nt
COc1ccc(N2C(=O)CSC2c2ccc([N+](=O)[O-])cc2)cc1 (stereo unspecified),nt,nt,nt,nt,2,nt,nt,nt
Cc1nnc(-c2cnn(C)c2N)n1Cc1ccccc1,1.2,-18,0,-16,29,106,nt,nt
O=C(CN1CCCC1)Nc1sc2c(c1C(=O)Nc1ccc(Br)cc1)CCC2,nt,nt,nt,nt,79*,nt,104*,52*
